Reference: ChEMBL document CHEMBL1157912, “Impact of nature and length of linker incorporated in agonists on toll-like receptor 9-mediated immune responses” (J Med Chem, 2010)

Key:
[1] = target: T1, Toll-like receptor 9 (Homo sapiens) (UniProt Q9NR96); experiment: Induction of TLR9-mediated immune stimulation in human PBMC assessed as MIP1beta production at 10 ug/ml after 24 hrs by luminex multiplex assay (RVb = 0.03 +/- 0.02 ng/ml)
T1 sequence (whole entry): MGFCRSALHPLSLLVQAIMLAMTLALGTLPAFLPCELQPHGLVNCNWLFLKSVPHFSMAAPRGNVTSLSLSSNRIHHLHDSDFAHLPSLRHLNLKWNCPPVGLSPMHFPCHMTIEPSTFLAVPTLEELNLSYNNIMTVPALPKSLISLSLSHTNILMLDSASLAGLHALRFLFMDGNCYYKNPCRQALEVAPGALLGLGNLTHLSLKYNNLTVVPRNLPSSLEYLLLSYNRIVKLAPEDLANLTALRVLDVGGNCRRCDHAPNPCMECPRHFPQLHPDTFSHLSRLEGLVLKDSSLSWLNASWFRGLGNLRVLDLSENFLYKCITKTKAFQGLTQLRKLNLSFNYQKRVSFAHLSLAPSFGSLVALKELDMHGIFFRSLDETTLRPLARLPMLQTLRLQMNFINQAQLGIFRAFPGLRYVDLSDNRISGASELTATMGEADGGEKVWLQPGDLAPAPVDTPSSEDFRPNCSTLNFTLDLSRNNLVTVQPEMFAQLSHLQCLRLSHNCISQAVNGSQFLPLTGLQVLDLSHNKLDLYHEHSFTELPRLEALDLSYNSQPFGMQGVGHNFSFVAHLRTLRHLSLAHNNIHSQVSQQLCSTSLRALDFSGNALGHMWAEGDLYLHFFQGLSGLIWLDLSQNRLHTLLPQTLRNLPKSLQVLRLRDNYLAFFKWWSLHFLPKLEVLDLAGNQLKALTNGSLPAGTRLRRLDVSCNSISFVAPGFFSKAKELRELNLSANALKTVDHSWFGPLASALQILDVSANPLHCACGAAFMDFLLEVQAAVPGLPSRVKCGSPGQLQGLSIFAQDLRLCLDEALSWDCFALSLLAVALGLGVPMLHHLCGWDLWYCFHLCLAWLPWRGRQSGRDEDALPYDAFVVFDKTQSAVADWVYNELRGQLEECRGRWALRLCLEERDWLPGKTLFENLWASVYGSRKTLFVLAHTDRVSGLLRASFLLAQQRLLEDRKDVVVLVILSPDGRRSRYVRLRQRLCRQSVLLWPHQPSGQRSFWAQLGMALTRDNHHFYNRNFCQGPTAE

[2] = target: T1, Toll-like receptor 9 (Homo sapiens); experiment: Induction of TLR9-mediated immune stimulation in human PBMC assessed as MIP1alpha production at 10 ug/ml after 24 hrs by luminex multiplex assay (RVb = 0.01 ng/ml)
[3] = target: T2, Toll-like receptor 9 (Mus musculus) (UniProt Q9EQU3); experiment: Activation of mouse TLR9 expressed in HEK293 cells assessed as induction of NF-kappaB activity after 18 hrs by SEAP assay; type: cell-based
T2 sequence (whole entry): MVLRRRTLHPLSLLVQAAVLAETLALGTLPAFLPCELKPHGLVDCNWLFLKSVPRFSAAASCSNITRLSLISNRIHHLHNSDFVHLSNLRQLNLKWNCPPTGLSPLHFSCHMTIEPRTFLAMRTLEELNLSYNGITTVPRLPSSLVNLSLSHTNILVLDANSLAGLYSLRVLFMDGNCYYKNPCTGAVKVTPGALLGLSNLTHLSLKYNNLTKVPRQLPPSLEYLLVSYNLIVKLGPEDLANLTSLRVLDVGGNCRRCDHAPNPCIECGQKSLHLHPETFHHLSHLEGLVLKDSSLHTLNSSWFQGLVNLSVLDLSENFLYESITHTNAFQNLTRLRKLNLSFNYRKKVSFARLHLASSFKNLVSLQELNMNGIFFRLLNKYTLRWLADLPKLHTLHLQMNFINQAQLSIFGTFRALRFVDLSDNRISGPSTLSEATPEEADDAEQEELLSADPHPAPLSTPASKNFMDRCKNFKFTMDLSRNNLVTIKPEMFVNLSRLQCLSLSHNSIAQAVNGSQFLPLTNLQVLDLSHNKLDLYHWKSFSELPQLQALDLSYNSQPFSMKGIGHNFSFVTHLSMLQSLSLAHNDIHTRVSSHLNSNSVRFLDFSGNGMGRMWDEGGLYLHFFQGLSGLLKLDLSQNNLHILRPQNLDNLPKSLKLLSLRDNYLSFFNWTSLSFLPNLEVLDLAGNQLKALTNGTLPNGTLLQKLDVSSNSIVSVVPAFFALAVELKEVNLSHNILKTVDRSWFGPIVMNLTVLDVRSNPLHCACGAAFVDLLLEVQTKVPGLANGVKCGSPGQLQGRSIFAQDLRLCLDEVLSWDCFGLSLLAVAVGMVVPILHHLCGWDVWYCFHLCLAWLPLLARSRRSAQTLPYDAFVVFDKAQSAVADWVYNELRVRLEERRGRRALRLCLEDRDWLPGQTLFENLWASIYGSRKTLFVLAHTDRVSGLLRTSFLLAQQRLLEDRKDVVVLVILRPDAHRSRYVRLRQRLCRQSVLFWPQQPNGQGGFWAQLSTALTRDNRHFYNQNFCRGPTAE
How it was run: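 HEK293 cells stably expressing mouse TLR9 were grown in DMEM with 10% heat-inactivated FBS. At 80% confluence they were transiently transfected with a SEAP reporter plasmid (100 ng/well, lipofectamine) for 6 h. Medium was then replaced and agonists were added for 18 h. Supernatant SEAP was read with QuantiBlue substrate at 620-645 nm. Results are expressed as fold NF-κB activity over PBS control.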

[4] = target: T1, Toll-like receptor 9 (Homo sapiens); experiment: Induction of TLR9-mediated immune stimulation in human PBMC assessed as MCP1 production at 2 ug/ml after 24 hrs by luminex multiplex assay (RVb = 0.08 +/- 0.02 ng/ml)
[5] = target: T1, Toll-like receptor 9 (Homo sapiens); experiment: Induction of TLR9-mediated immune stimulation in human PBMC assessed as IP10 production at 10 ug/ml after 24 hrs by luminex multiplex assay (RVb = 0.00 ng/ml)
[6] = target: T2, Toll-like receptor 9 (Mus musculus); experiment: Induction of TLR9-mediated IL12 production in C57BL/6 mouse spleen cells after 24 hrs by ELISA; type: cell-based
How it was run: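 C57BL/6 mouse spleen cells were cultured with agonists at 0.1, 0.3, 1, 3 and 10 μg/mL for 24 h. Secreted IL-12 and IL-6 in the supernatants were measured by ELISA. Values are averages of triplicate wells from one representative of at least two independent experiments.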

[7] = target: T1, Toll-like receptor 9 (Homo sapiens); experiment: Induction of TLR9-mediated immune stimulation in human PBMC assessed as MCP1 production at 10 ug/ml after 24 hrs by luminex multiplex assay (RVb = 0.08 +/- 0.02 ng/ml)
[8] = target: T1, Toll-like receptor 9 (Homo sapiens); experiment: Induction of TLR9-mediated immune stimulation in human PBMC assessed as IL6 production at 10 ug/ml after 24 hrs by luminex multiplex assay (RVb = 0.01 ng/ml)
[9] = target: T1, Toll-like receptor 9 (Homo sapiens); experiment: Induction of TLR9-mediated immune stimulation in human PBMC assessed as IL6 production at 2 ug/ml after 24 hrs by luminex multiplex assay (RVb = 0.01 ng/ml)

Activity [1]: 0.96 ng/mL
Activity [2]: 0.27 ng/mL
Activity [3]: Dose-dependent effect
Activity [4]: 0.22 ng/mL
Activity [5]: 0.03 ng/mL
Activity [6]: Dose-dependent effect
Activity [7]: 7.13 ng/mL
Activity [8]: 0.58 ng/mL
Activity [9]: 0.14 ng/mL
SMILES: Cc1cn([C@H]2C[C@H](OCCOCCOCCOCCOP(=O)(S)O[C@H]3C[C@H](n4cc(C)c(=O)[nH]c4=O)O[C@@H]3COP(=O)(S)O[C@H]3[C@@H](O)[C@H](n4ccc(N)nc4=O)O[C@@H]3COP(=O)(S)O[C@H]3C[C@H](n4cc(C)c(=O)[nH]c4=O)O[C@@H]3COP(=O)(S)O[C@H]3C[C@H](n4cc(C)c(=O)[nH]c4=O)O[C@@H]3COP(=O)(S)O[C@H]3C[C@H](n4ccc5c(=O)[nH]c(N)nc54)O[C@@H]3COP(=O)(S)O[C@H]3[C@@H](O)[C@H](n4ccc(N)nc4=O)O[C@@H]3COP(=O)(S)O[C@H]3C[C@H](n4cc(C)c(=O)[nH]c4=O)O[C@@H]3COP(=O)(S)O[C@H]3[C@@H](O)[C@H](n4cnc5c(=O)[nH]c(N)nc54)O[C@@H]3COP(=O)(S)O[C@H]3C[C@H](n4cc(C)c(=O)[nH]c4=O)O[C@@H]3COP(=O)(S)O[C@H]3[C@@H](O)[C@H](n4ccc(N)nc4=O)O[C@@H]3COP(=O)(S)O[C@H]3C[C@H](n4cc(C)c(=O)[nH]c4=O)O[C@@H]3CO)[C@@H](COP(=O)(S)O[C@H]3[C@@H](O)[C@H](n4ccc(N)nc4=O)O[C@@H]3COP(=O)(S)O[C@H]3C[C@H](n4cc(C)c(=O)[nH]c4=O)O[C@@H]3COP(=O)(S)O[C@H]3C[C@H](n4cc(C)c(=O)[nH]c4=O)O[C@@H]3COP(=O)(S)O[C@H]3C[C@H](n4ccc5c(=O)[nH]c(N)nc54)O[C@@H]3COP(=O)(S)O[C@H]3[C@@H](O)[C@H](n4ccc(N)nc4=O)O[C@@H]3COP(=O)(S)O[C@H]3C[C@H](n4cc(C)c(=O)[nH]c4=O)O[C@@H]3COP(=O)(S)O[C@H]3[C@@H](O)[C@H](n4cnc5c(=O)[nH]c(N)nc54)O[C@@H]3COP(=O)(S)O[C@H]3C[C@H](n4cc(C)c(=O)[nH]c4=O)O[C@@H]3COP(=O)(S)O[C@H]3[C@@H](O)[C@H](n4ccc(N)nc4=O)O[C@@H]3COP(=O)(S)O[C@H]3C[C@H](n4cc(C)c(=O)[nH]c4=O)O[C@@H]3CO)O2)c(=O)[nH]c1=O (some centres undefined)
